Assay outcomes: PubChem, several laboratories
Compounds with a hit are over-represented: about 1.4% of the library has one in this group of screens.
KLK5 inh = kallikrein 5 (human) inhibition. Q9Y337. recombinant hK5, fluorogenic AMC substrate cleavage. inhibition, % at 5 µM. 210,000 tested, 0.59% active. AID 873;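 active = inhibition of 40% or more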
FXIa inh 1536 = factor XIa (human) inhibition. purified FXIa, Boc-Glu-Ala-Arg-AMC fluorogenic substrate. 220,000 tested, 0.14% active. AID 798. inhibition, % at 5 µM;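 active = inhibition of at least 40%; inactive = inhibition below 40%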;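 also: fluorescence of freed AMC excited at 355 nm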
thrombin 1536 = blocks human thrombin protease activity. P00734. inhibition, % at 5 µM. 220,000 tested, 0.26% active. alpha-thrombin, Boc-VPR-AMC fluorogenic substrate cleavage;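 active = inhibition at or above 40%; inactive = inhibition below 40%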
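System: Human alpha-thrombin protein | Medium: pH 7.5 Tris (50 mM) with NaCl 150 mM, Tween 20 0.05% | Times: Enzyme reaction carried out at room temperature | Detection: AMC fluorescence, 355/460 nm | Evaluation: Percent inhibition scaled between no-compound controls and no-enzyme blanks | Benchmarks: Enzyme without compound as high, wells lacking enzyme as low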
FXIIa inh = factor XIIa (human) inhibition. P00748. purified FXIIa, Boc-QGR-AMC fluorogenic substrate, 2 h. inhibition, % at 5 µM. 220,000 tested, 0.3% active. AID 800; in the data active = inhibition above about 40%
Target sequence (P00748 20-372 limits assumed): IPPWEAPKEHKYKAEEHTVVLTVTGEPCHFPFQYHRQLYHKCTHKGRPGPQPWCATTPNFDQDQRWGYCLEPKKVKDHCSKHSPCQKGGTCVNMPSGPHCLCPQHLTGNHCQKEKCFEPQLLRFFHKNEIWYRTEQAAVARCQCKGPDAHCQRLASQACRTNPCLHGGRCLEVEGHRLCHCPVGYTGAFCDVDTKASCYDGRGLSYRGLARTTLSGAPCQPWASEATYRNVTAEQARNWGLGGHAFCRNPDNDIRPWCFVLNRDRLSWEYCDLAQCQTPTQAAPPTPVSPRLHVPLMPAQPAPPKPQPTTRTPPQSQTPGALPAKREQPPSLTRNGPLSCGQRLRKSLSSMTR
Target sequence (P00748 373-615 limits assumed): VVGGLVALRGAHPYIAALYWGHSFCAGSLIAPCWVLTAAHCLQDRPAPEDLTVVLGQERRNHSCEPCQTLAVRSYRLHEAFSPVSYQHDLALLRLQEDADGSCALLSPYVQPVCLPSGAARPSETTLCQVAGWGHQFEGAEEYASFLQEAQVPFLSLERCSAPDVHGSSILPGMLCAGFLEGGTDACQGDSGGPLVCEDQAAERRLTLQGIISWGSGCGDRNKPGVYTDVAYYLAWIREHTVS
m-calpain inh = inhibitors of pig calpain II | purified calpain II, fluorogenic peptide substrate, 30 min | inhibition, % at 16 µM | 220,000 tested, 0.37% active | AID 1236;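 active = inhibition above about 50%, limit read from the data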
Furin inh = inhibitors of human furin; purified furin, fluorogenic substrate cleavage; inhibition, % at 20 µM or 30 µM; 220,000 tested, 0.061% active; in the data active = inhibition above about 25%
Numbers stand for hits; - = inactive; . = not tested or not shown; ! = not active in a repeat.

SMILES | KLK5 inh | FXIa inh 1536 | thrombin 1536 | FXIIa inh | m-calpain inh | Furin inh
O=C(Cn1cc2c(n1)CCCCC2)Nc1c(F)c(F)cc(F)c1F | - | - | - | - | - | -
CCOC(=O)Cn1c(-c2ccccc2)nc2ccccc2c1=O | - | - | - | - | - | -
Oc1ccc(NC(=S)Nc2ccc(O)cc2)cc1 | - | - | - | - | - | -
CC(C)NC(=O)c1ccc(C(C)C)cc1 | - | - | 77.6 | - | - | -
Cc1ccc2c(c1)C(c1ccc([N+](=O)[O-])cc1)=NNC(c1ccc(Br)cc1)=N2 | - | - | - | - | - | -
CCCCCCCc1c(O)nc(SCCN(C)C)[nH]c1=O | - | 69 | - | - | - | -
C=CCOc1ccccc1CNc1ccc2c(c1)OCCO2 | - | - | - | - | - | -
CC(=O)n1nc(-c2ccccc2)nc1NCc1ccc(F)cc1 | - | - | 98 | - | - | -
Cc1c(Cl)cccc1Nc1nc(N)nc(CN2CCc3ccccc3C2)n1 | - | - | - | 43 | - | -
CCNc1nc(NCC)nc(OCCNS(=O)(=O)c2cc(C)ccc2C)n1 | 53 | - | - | - | - | -
Cc1ccc(Cl)cc1N1CCN(C(=O)Cc2cn(C)c3ccccc23)CC1 | - | - | - | - | 55 | -
Cc1ccc(NC(=O)CN(c2cc(C)cc(C)c2)S(=O)(=O)c2c(C)noc2C)nc1 | 40.4 | - | - | - | - | -
O=C1CC2C(=O)NCCN2C(=NC(=O)c2ccc(Cl)cc2)N1 (centres undefined) | - | - | - | - | 92 | -
O=C(c1cc([N+](=O)[O-])ccc1N1CCCCC1)N1CCCC1 | - | - | - | - | - | -
COc1ccc(-c2noc(-c3cccs3)n2)cc1OC | - | - | - | - | - | -
CCCCCCCCCn1c2c(c(=N)c3c1CCC3)CCCC2 | - | - | - | - | 58 | -
CCOC(=O)c1cc(C)sc1/N=C/C1=C(O)CCCC1=O | - | - | - | - | - | 36
O=C(CCc1nnc(Cc2ccc(-c3ccccc3)cc2)o1)NCCc1cccnc1 | . | - | - | - | - | -
COc1cc(/C=C2\SC(=S)NC2=O)ccc1OS(=O)(=O)c1ccccc1 | - | - | - | - | 61.7 | -
O=C(CN1CCCCCCC1)Nc1ccc(Cl)cc1Cl | - | - | - | - | 88 | -
C=CCn1c(C)cc(C2=NNC(=Nc3ccc(C)cc3)SC2)c1C | - | - | - | - | - | -
COc1ccc(CCc2nc(C)ccc2O)cc1 | 44! | - | - | - | - | -
O=C(Nc1cccc(F)c1)C1CC(=O)N(c2ccc(Br)cc2)C1 (centres undefined) | 78.9 | - | - | - | - | -
Cc1nn(CC(=O)Nc2ccccn2)c(=O)c2ccccc12 | - | - | - | - | - | -
Nc1nnc(-c2cccc([N+](=O)[O-])c2)o1 | 50.9 | - | - | - | - | -
SMILES | KLK5 inh | FXIa inh 1536 | thrombin 1536 | FXIIa inh | m-calpain inh | Furin inh
CNC(=O)COC(=O)c1cc(-c2ccco2)nc2ccccc12 | - | - | - | 51 | - | -
CC(C)(C)c1ccc(CNc2ccc([N+](=O)[O-])cn2)cc1 | - | - | - | - | 79 | -
Cc1ccc(Oc2ccccc2/C=C2\SC(=O)N(C)C2=O)cc1 | 51.0 | - | - | - | - | -
Nc1nncn1C(=O)CCc1ccccc1 | - | - | 56 | - | - | -
Cc1cc(C(=O)N/N=C/c2c(C)nn(-c3ccccc3)c2C)n[nH]1 | 89 | - | - | - | - | -
CCCN(CCC)C(=O)CC(c1ccccc1)c1ccc(C)cc1O (centres undefined) | - | - | - | - | - | -
CCN(c1ccc(NC(=O)COC(=O)c2ccc3ccccc3n2)cc1)C(C)C | - | - | - | - | - | -
CCC(=O)N(CC)Cc1cc(=O)[nH]c2ccccc12 | - | - | - | - | - | -
CC(=O)OCC1(C)CN(c2ccccc2)N(C(=O)c2ccc(C(C)(C)C)cc2)C1=O (centres undefined) | - | - | 43.3 | - | - | -
CC12CC3CC(C)(C1)CC(C(=O)NC(=S)N1CCCCC1)(C3)C2 | - | - | - | - | - | -
Cc1ccc(NC(=S)NCCSc2ccc(Cl)cc2)cc1 | - | - | - | - | - | -
